Measured values published in ChEMBL document CHEMBL5653631, “A Potent and Selective ULK1 Inhibitor Suppresses Autophagy and Sensitizes Cancer Cells to Nutrient Stress” (iScience, 2018).
Each block holds one compound with its values, some of them ahead of it.

Assays:
[1] = biological target: Calcium/calmodulin-dependent protein kinase type II subunit gamma (Homo sapiens) (UniProt Q13555); test: Inhibition of human recombinant CaMK2g at 500 nM in presence of ATP by radiometric assay relative to control
[2] = biological target: T1, NUAK family SNF1-like kinase 2 (Homo sapiens) (UniProt Q9H093); test: Inhibition of human recombinant NuaK2 at 500 nM related to control ULK1
T1 sequence (whole entry): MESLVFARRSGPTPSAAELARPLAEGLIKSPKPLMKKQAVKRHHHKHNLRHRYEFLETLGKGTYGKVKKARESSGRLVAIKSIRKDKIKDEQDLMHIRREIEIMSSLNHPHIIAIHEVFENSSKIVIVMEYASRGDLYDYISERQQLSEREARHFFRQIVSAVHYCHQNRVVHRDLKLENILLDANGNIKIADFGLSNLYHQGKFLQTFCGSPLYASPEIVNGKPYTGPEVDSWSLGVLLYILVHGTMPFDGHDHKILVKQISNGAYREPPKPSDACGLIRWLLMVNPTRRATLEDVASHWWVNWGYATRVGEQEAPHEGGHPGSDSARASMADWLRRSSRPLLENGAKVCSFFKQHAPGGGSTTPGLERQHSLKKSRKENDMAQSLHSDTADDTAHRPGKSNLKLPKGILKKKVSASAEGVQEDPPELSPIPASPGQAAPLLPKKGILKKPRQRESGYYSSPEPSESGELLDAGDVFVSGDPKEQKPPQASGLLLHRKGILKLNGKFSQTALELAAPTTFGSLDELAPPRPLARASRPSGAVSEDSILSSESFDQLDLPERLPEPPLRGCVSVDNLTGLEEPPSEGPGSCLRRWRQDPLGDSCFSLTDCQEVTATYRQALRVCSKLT

[3] = biological target: Bone morphogenetic protein receptor type-1B (Homo sapiens) (UniProt O00238); test: Inhibition of human recombinant BMPR1B at 500 nM in presence of ATP by radiometric assay relative to control
Outline: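 Part of a radiometric in vitro activity panel of 327 recombinant human kinases. Each kinase was tested in duplicate at one inhibitor concentration. Activity remaining was expressed as a percentage of the vehicle control, and percent inhibition was taken as 100 minus that value.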

[4] = biological target: TGF-beta receptor type-2 (Homo sapiens) (UniProt P37173); test: Inhibition of human recombinant TGFbR2 at 15 nM in presence of ATP by radiometric assay relative to control
[5] = biological target: T2, Serine/threonine-protein kinase ICK (Homo sapiens) (UniProt Q9UPZ9); test: Inhibition of human recombinant ICK at 40 nM related to control ULK1
T2 sequence (whole entry): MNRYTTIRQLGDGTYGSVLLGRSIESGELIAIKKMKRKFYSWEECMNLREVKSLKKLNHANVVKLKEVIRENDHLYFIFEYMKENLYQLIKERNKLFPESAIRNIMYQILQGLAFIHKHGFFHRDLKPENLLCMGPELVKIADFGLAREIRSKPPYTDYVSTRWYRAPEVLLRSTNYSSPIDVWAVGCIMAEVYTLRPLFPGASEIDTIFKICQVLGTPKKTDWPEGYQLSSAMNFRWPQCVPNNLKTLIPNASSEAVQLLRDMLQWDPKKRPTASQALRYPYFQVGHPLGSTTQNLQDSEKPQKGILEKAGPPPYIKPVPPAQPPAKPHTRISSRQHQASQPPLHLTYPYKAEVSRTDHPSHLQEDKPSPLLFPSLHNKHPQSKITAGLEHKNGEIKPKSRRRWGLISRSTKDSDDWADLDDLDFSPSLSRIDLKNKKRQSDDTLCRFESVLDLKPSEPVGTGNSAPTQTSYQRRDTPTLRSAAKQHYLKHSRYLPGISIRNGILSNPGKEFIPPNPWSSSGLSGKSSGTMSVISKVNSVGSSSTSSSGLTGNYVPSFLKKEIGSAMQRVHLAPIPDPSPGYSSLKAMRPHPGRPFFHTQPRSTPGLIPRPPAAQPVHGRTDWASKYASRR

[6] = biological target: Mitogen-activated protein kinase kinase kinase 9 (Homo sapiens) (UniProt P80192); test: Inhibition of human recombinant MLK1 at 40 nM related to control ULK1
[7] = biological target: T3, Discoidin domain-containing receptor 2 (Homo sapiens) (UniProt Q16832); test: Inhibition of human recombinant DDR2 at 40 nM related to control ULK1
T3 sequence (whole entry): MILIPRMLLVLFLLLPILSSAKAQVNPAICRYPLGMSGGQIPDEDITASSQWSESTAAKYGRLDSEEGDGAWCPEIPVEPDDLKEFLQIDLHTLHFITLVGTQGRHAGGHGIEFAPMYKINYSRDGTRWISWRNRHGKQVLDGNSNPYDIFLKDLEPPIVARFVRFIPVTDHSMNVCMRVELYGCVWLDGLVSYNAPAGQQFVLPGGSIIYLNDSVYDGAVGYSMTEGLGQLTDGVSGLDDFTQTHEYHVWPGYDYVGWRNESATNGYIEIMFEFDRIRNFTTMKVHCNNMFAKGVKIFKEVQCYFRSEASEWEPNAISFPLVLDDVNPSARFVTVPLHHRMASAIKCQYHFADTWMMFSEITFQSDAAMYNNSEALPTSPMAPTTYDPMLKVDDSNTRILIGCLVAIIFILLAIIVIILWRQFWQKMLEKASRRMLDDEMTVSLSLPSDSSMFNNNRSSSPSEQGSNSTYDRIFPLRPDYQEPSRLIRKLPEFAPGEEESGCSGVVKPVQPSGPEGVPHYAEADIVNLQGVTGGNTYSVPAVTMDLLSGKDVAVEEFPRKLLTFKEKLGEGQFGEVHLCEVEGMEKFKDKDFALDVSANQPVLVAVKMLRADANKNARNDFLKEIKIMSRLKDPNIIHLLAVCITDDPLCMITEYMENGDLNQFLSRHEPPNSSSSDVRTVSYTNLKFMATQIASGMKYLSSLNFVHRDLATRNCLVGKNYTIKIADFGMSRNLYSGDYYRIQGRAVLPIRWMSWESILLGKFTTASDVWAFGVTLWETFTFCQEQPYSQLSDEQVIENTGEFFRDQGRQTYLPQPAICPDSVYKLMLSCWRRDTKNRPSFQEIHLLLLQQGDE

[8] = biological target: Death-associated protein kinase 2 (Homo sapiens) (UniProt Q9UIK4); test: Inhibition of human recombinant DAPK2 at 40 nM related to control ULK1
Death-associated protein kinase 2 (Homo sapiens), sequence (Q9UIK4 whole entry, looked up): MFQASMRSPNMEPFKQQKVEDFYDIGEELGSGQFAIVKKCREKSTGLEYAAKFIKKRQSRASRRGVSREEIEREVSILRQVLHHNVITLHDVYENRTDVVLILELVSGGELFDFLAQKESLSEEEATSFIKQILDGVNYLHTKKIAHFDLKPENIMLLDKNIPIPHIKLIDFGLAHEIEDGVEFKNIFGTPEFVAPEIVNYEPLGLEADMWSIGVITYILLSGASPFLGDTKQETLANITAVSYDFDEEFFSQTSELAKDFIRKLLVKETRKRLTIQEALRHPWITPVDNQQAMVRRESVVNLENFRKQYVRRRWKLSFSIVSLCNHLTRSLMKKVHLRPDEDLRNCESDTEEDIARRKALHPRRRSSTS

Mitogen-activated protein kinase kinase kinase 9 (Homo sapiens), sequence (P80192 whole entry, looked up, the tested form may be a part): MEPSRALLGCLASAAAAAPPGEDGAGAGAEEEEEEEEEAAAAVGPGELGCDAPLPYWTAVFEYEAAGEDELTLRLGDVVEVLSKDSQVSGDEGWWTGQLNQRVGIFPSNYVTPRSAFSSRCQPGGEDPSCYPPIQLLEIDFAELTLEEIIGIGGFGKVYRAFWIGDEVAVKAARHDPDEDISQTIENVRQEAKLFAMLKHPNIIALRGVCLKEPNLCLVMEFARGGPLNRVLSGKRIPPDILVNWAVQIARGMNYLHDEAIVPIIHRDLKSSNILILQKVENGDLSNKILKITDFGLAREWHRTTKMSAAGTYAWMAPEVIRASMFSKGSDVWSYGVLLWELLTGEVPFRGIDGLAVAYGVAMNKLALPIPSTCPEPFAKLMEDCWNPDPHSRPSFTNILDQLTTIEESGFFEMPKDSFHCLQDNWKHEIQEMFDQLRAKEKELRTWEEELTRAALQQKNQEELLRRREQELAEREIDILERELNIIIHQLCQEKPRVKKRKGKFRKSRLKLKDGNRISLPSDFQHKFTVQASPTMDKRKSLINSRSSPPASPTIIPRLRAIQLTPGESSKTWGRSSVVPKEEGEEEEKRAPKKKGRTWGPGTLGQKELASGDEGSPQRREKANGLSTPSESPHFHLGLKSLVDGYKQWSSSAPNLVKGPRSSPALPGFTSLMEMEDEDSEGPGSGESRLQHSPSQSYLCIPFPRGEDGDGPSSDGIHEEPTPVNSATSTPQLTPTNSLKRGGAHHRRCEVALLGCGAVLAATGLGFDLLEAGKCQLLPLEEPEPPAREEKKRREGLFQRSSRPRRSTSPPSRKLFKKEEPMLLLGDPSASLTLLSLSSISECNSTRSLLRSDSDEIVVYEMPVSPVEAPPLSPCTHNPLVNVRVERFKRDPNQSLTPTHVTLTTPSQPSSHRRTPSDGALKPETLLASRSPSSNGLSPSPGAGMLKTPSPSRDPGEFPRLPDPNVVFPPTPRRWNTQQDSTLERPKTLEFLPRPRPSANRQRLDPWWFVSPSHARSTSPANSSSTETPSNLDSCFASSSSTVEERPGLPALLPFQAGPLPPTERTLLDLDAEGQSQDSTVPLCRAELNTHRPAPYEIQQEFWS
Calcium/calmodulin-dependent protein kinase type II subunit gamma (Homo sapiens), sequence (Q13555 whole entry): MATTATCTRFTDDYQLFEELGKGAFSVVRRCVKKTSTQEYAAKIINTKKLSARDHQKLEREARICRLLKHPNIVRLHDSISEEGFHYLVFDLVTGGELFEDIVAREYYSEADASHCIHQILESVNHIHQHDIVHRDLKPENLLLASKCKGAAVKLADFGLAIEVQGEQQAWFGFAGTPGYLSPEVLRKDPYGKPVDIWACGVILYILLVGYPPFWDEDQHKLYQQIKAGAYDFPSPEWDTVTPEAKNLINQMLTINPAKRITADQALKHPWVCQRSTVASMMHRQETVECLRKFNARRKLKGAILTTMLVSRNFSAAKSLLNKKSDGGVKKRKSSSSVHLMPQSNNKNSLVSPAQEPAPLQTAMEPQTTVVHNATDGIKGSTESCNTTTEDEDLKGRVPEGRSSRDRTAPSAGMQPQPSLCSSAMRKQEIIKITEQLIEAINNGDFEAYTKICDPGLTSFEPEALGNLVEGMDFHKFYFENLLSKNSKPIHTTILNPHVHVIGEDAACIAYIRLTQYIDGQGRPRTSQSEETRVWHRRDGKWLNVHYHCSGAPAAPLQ
TGF-beta receptor type-2 (Homo sapiens), sequence (P37173 whole entry): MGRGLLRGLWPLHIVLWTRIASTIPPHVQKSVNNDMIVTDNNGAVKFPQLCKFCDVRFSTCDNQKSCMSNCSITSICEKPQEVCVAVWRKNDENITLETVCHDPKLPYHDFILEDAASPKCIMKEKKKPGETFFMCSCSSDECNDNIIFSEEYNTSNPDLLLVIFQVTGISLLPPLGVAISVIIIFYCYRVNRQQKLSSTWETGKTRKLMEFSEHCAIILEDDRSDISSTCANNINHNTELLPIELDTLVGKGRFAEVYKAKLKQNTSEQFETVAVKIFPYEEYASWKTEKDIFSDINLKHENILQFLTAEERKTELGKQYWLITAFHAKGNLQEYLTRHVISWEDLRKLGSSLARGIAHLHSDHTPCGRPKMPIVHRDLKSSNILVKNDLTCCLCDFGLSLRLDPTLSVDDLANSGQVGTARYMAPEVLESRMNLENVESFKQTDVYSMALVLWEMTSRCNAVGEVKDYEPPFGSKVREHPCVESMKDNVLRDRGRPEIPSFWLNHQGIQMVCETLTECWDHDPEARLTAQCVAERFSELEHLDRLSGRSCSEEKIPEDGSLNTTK
Bone morphogenetic protein receptor type-1B (Homo sapiens), sequence (O00238 whole entry): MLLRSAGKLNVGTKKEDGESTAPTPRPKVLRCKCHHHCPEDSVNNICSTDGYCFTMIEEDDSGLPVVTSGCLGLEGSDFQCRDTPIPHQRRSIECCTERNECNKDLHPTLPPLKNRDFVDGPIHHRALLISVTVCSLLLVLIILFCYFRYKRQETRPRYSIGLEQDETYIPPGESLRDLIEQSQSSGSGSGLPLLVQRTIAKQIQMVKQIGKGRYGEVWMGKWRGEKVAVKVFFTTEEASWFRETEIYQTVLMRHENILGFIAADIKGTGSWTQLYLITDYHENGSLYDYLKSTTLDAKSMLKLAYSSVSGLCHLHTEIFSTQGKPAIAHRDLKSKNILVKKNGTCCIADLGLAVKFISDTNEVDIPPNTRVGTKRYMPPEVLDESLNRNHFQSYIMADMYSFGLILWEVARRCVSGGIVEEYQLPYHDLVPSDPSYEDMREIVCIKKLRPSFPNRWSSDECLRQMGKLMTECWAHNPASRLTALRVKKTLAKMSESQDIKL

- inhibition [1]: 2%
- fold change (FC) [2]: 0.86
- inhibition [3]: 0%
Compound: CNC(=O)c1ccccc1Oc1nc(Nc2cc(OC)c(OC)c(OC)c2)ncc1Br

- inhibition [4]: 42%
Compound: CC(C)[C@H](NC(=O)c1cc(-c2cnn3cc(-c4ccc(OCCN5CCCCC5)cc4)cnc23)cs1)C(F)(F)F

- fold change (FC) [5]: 0
- fold change (FC) [6]: 0.1
- fold change (FC) [7]: 0
Compound: O=C(N[C@@H](C1CC1)C(F)(F)F)c1cc(-c2cnn3cc(-c4ccc(F)cc4)cnc23)cs1
- fold change (FC) [8]: 0
